Among the data in PubChem BioAssay are viability, differential viability (reversal) and inhibition values, retold here.

Calls of active or inactive are those of the source. Unless noted, no stated cut-off is given here; in the data, active means inhibition above about 30%; inactive means the rest.

A short description of assay [1]: HUVEC growth inhibition – cell-based, human, primary screen (AID 575;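 active means viability at or below 30% in both replicate assays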;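 further: 100% = median of untreated cell wells with 0.1% DMSO on each plate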). The following applies: HUVEC proliferation, CellTiter-Glo luminescence, 72 h; at 10 µM; stronger effect = lower value. The gist of the method:
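Assay system: primary human umbilical vein endothelial cells / Buffer or medium: endothelial basal medium with 2% FBS plus growth supplements / Compound dosing: one dose, 10 µM final, 0.1% DMSO / Timing: 72 h treatment at 37 °C / Signal: CTG luminescence / Benchmarks: 32 DMSO-only cell-control wells (high), 32 MePR drug-control wells (low) per plate / Plate: collagen-coated 384-well format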

Assay [2] is described as follows: H69AR cell proliferation blockers – human, duplicate replicates, primary screen (AID 580;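 active means viability at or under a set limit in both replicates, limit being median viability minus 3 SD, cut at about 48% in these data, passing the limit was not always enough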;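 further: 100% = mean luminescence of untreated wells and 0% = no signal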). The following applies: H69AR lung tumor cells viability, ATP luminescence, 72 h; at 10 µM; stronger effect = lower value.
Assay [3] in a line: MRP1 drug-resistance reversers in H69AR cells – cell-based, doxorubicin co-treatment, pilot screen (AID 601;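 active means viability loss from added drug above about 55%, and viability with drug at most 40%, in both replicates, limit read from the data, passing the limit was not always enough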). The following applies: CellTiter-Glo, 72 h, at 10 µM; for differential viability (reversal): stronger effect = higher value. Background: ATP-based viability assays read luminescence as a measure of living cells.
The nature of assay [4]: yeast transport mutant growth inhibition pilot in 384-well plates, post-Golgi transport modulator project (AID 636; in the data active means inhibition above about 31%). The following applies: absorbance 615 nm, about 18 h, stronger effect = higher value.
Assay [5] can be described thus: growth suppression of yeast trafficking mutant, preliminary HTS, modulators of trafficking downstream of Golgi apparatus project, 1536-format plate, OD 615 nm (AID 637). The following applies: yeast transport mutant growth, absorbance 615 nm, 18 h; stronger effect = higher value.
Where [6] appears, read: H69AR cells + 2 uM doxorubicin, measured here: viability with 2 uM doxorubicin, stronger effect = lower value.
Where [7] appears, read: H69AR cells, compound alone cytotoxicity.

For `Cc1nn(CC(O)Cn2c3c(c4ccccc42)CCN(C)C3=O)c(C)c1Br` (stereo not drawn), the viability (usually a read-out of living cells in per cent, often relative to untreated cells) in assay [1] is 52.8% (inactive); in assay [2] it was 69.8% (inactive); in assay [3] (setting [6]) it was 81.9%; in assay [3] (setting [7]), 69.8%. For the same compound, the differential viability (reversal) in assay [3] (H69AR cells + 2 uM doxorubicin) was -12.1% (inactive). The inhibition (usually the drop in the measured response relative to a control, in per cent) is -4% (inactive) in assay [4] and -2.54% (inactive) in assay [5].

In the case of `Cc1ccc(Nc2cc(C)nc3nnnn23)cc1`, the viability is 78.5% (inactive) in assay [1], 93.4% (inactive) in assay [2], 85.1% in assay [3] (setting [6]) and 93.4% in assay [3] (setting [7]). The differential viability (reversal) in assay [3] (H69AR cells + 2 uM doxorubicin) was 8.3% (inactive). Further, the inhibition in assay [4] was -5.06% (inactive); in assay [5] it was -2.06% (inactive).

For `Cc1csc(OCc2ccc(C#N)cc2)n1`, the viability in assay [1] was 98.6% (inactive); in assay [2] it was 101% (inactive); in assay [3] (setting [6]), 85%; in assay [3] (setting [7]), 101%. Moreover, the differential viability (reversal) in assay [3] (H69AR cells + 2 uM doxorubicin) is 16.2% (inactive). Also, the inhibition is -5.32% (inactive) in assay [4] and 3.97% (inactive) in assay [5].

As for `CC(C)c1ccc(-c2nc(N3CCOCC3)[nH]c(=O)c2C#N)cc1`, the viability in assay [1] was 79.3% (inactive); in assay [2], 98% (inactive); in assay [3] (setting [6]), 96.4%; in assay [3] (setting [7]) it was 98%. For the same compound, in assay [3] (H69AR cells + 2 uM doxorubicin), the differential viability (reversal) was 1.58% (inactive). Besides, the inhibition was -6.4% (inactive) in assay [4] and 3.33% (inactive) in assay [5].

With `O=C1CC(c2ccccc2)CC(O)=C1C=NCCCN1CCOCC1` (stereo not drawn), the viability is 100% (inactive) in assay [1], 100% (inactive) in assay [2], 95% in assay [3] (setting [6]) and 100% in assay [3] (setting [7]). Also, the differential viability (reversal) in assay [3] (H69AR cells + 2 uM doxorubicin) was 5.34% (inactive). Moreover, the inhibition is -1.05% (inactive) in assay [4] and -3.49% (inactive) in assay [5].

`Cc1noc(NS(=O)(=O)c2ccc(NC(=O)CCC3CCCC3)cc2)c1C`: the viability in assay [1] was 88.9% (inactive); in assay [2], 94% (inactive); in assay [3] (setting [6]) it was 82.4%; in assay [3] (setting [7]), 94%. Also, in assay [3] (H69AR cells + 2 uM doxorubicin), the differential viability (reversal) is 11.6% (inactive). Besides, the inhibition is -4.03% (inactive) in assay [4] and -0.16% (inactive) in assay [5].

`Cc1ccc(-c2nnn(CC(=O)N(CC(=O)NCC3CCCO3)c3ccccc3)n2)o1` (stereo not drawn): the viability in assay [1] is 88.7% (inactive); in assay [2] it was 90.9% (inactive); in assay [3] (setting [6]), 88.4%; in assay [3] (setting [7]), 90.9%. In addition, the differential viability (reversal) in assay [3] (H69AR cells + 2 uM doxorubicin) is 2.55% (inactive). In addition, the inhibition was -5.97% (inactive) in assay [4] and -1.11% (inactive) in assay [5].

Turning to `COc1cccc(C(c2nnnn2Cc2ccccc2)N2CCN(C(=O)c3ccco3)CC2)c1OC` (stereo not drawn), the viability is 77.5% (inactive) in assay [1], 82.3% (inactive) in assay [2], 91.4% in assay [3] (setting [6]) and 82.3% in assay [3] (setting [7]). In addition, in assay [3] (H69AR cells + 2 uM doxorubicin), the differential viability (reversal) was -9.06% (inactive). In addition, the inhibition in assay [4] was -1.84% (inactive); in assay [5], -6.35% (inactive).

For `COc1ccc(C(=O)CSc2nnc(CNc3ccc(C)cc3C)o2)cc1`, the viability was 86.8% (inactive) in assay [1], 82.2% (inactive) in assay [2], 81.6% in assay [3] (setting [6]) and 82.2% in assay [3] (setting [7]). Also, the differential viability (reversal) in assay [3] (H69AR cells + 2 uM doxorubicin) is 0.595% (inactive). In addition, the inhibition in assay [4] is -2.76% (inactive); in assay [5], 1.9% (inactive).

On to `Cc1c(C(=O)NCc2ccccn2)oc2ccccc12`, for which the viability in assay [1] is 99.6% (inactive); in assay [2], 106% (inactive); in assay [3] (setting [6]) it was 80.5%; in assay [3] (setting [7]) it was 106%. Besides, the differential viability (reversal) in assay [3] (H69AR cells + 2 uM doxorubicin) was 25.7% (inactive). The inhibition is -0.92% (inactive) in assay [4] and 17.9% (inactive) in assay [5].

In the case of `O=C(Nc1ccc2c(c1)OCO2)OCc1ccccc1`, the viability in assay [1] is 78.9% (inactive); in assay [2], 106% (inactive); in assay [3] (setting [6]), 94.5%; in assay [3] (setting [7]), 106%. Further, in assay [3] (H69AR cells + 2 uM doxorubicin), the differential viability (reversal) is 11.4% (inactive). The figures for the inhibition in assay [4] and in assay [5] were -4.4% (inactive) and 2.22% (inactive), respectively.

Turning to `COc1ccc(C(=O)Nc2ccc(S(=O)(=O)Nc3nccnc3OC)cc2)cc1OC`, the viability is 97.4% (inactive) in assay [1], 99.6% (inactive) in assay [2], 88.6% in assay [3] (setting [6]) and 99.6% in assay [3] (setting [7]). Further, in assay [3] (H69AR cells + 2 uM doxorubicin), the differential viability (reversal) was 11% (inactive). For the same compound, the figures for the inhibition in assay [4] and in assay [5] were 1.69% (inactive) and 4.6% (inactive), respectively.

In the case of `CN(C)c1oc(-c2ccccc2Cl)nc1C#N`, the viability in assay [1] was 56.5% (inactive); in assay [2] it was 94.9% (inactive); in assay [3] (setting [6]), 78.1%; in assay [3] (setting [7]), 94.9%. For the same compound, the differential viability (reversal) in assay [3] (H69AR cells + 2 uM doxorubicin) was 16.8% (inactive). The inhibition in assay [4] is -3.33% (inactive); in assay [5], 3.97% (inactive).

Take `CCCOc1ccc(S(=O)(=O)NCCCN2CCOCC2)c2ccccc12`: the viability in assay [1] is 83.2% (inactive); in assay [2], 90% (inactive); in assay [3] (setting [6]), 82.6%; in assay [3] (setting [7]), 90%. In assay [3] (H69AR cells + 2 uM doxorubicin), the differential viability (reversal) was 7.43% (inactive). For the same compound, the inhibition in assay [4] was -6.13% (inactive); in assay [5] it was 4.6% (inactive).

Regarding `O=C(Cn1nnc2c(cnn2-c2ccc(F)cc2)c1=O)c1ccccc1F`, the viability is 75.6% (inactive) in assay [1], 81.2% (inactive) in assay [2], 65.1% in assay [3] (setting [6]) and 81.2% in assay [3] (setting [7]). In addition, the differential viability (reversal) in assay [3] (H69AR cells + 2 uM doxorubicin) is 16.1% (inactive). For the same compound, the inhibition in assay [4] is -3.64% (inactive); in assay [5], -0.48% (inactive).

`COc1ccccc1N(CN1CCCC1=O)C(=O)c1c(F)cccc1Cl`: the viability in assay [1] is 95% (inactive); in assay [2] it was 97.5% (inactive); in assay [3] (setting [6]) it was 97.6%; in assay [3] (setting [7]) it was 97.5%. Also, the differential viability (reversal) in assay [3] (H69AR cells + 2 uM doxorubicin) is -0.095% (inactive). Moreover, the results for the inhibition in assay [4] and in assay [5] were -5.2% (inactive) and -0.32% (inactive), respectively.

For `CCOCCCNC(=O)C1CCN(S(=O)(=O)c2c(C)noc2/C=C\c2ccc(OC)cc2)CC1`, the viability in assay [1] was 99.5% (inactive); in assay [2] it was 101% (inactive); in assay [3] (setting [6]), 101%; in assay [3] (setting [7]), 101%. For the same compound, in assay [3] (H69AR cells + 2 uM doxorubicin), the differential viability (reversal) was -0.205% (inactive). Besides, the inhibition in assay [4] was 4.13% (inactive); in assay [5], -3.65% (inactive).

Turning to `CCOC(=O)C1=C(C)N(C)C(C)=C(C(=O)OCC)C1c1cccnc1`, the viability in assay [1] is 97.5% (inactive); in assay [2], 92.4% (inactive); in assay [3] (setting [6]), 91.5%; in assay [3] (setting [7]), 92.4%. The differential viability (reversal) in assay [3] (H69AR cells + 2 uM doxorubicin) is 0.9% (inactive). In addition, the figures for the inhibition in assay [4] and in assay [5] were 0.79% (inactive) and -1.75% (inactive), respectively.

In the case of `O=S1(=O)C=C(Sc2nc3ccccc3s2)c2ccccc21`, the viability in assay [1] was 9.16% (active); in assay [2], 1.38% (active); in assay [3] (setting [6]) it was 0.99%; in assay [3] (setting [7]) it was 1.38%. Also, in assay [3] (H69AR cells + 2 uM doxorubicin), the differential viability (reversal) was 0.39% (inactive). Further, the figures for the inhibition in assay [4] and in assay [5] were 37.3% (active) and 55.6% (active), respectively.
